# Source: ChEMBL document CHEMBL4706495, “A novel class of small molecule inhibitors with radioprotective properties” (Eur J Med Chem, 2020)
# Activity calls are given as the source filed them. The rule behind the calls is not given here.
# Key:
# [1] = system: Jurkat; test: Cytotoxicity against human Jurkat cells assessed as cell viability at 10 uM measured after 48 hrs by WST-1 assay relative to control; assay type: functional; conditions: read-out: Activity
# Outline: (§1)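 Ten-line human panel (9 cancer, 1 non-cancerous). Cells were seeded at a pre-established optimal density (500–30 × 10³ per well) and settled overnight. Compounds came from 10 mM DMSO stocks and were tested at two concentrations. WST-1 readout followed the manufacturer's protocol at the end of cultivation. Viability is expressed as % of untreated control cells, mean of three independent experiments.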
# [2] = system: MOLT-4; test: Cytotoxicity against human MOLT-4 cells assessed as cell viability at 10 uM measured after 48 hrs by WST-1 assay relative to control; assay type: functional; conditions: read-out: Activity; outline: as §1
# [3] = system: A549; test: Cytotoxicity against human A549 cells assessed as cell viability at 10 uM measured after 48 hrs by WST-1 assay relative to control; assay type: functional; conditions: read-out: Activity; outline: as §1
# [4] = system: HT-29; test: Cytotoxicity against human HT-29 cells assessed as cell viability at 10 uM measured after 48 hrs by WST-1 assay relative to control; assay type: functional; conditions: read-out: Activity; outline: as §1
# [5] = system: PANC-1; test: Cytotoxicity against human PANC-1 cells assessed as cell viability at 10 uM measured after 48 hrs by WST-1 assay relative to control; assay type: functional; conditions: read-out: Activity; outline: as §1
# [6] = system: A2780; test: Cytotoxicity against human A2780 cells assessed as cell viability at 10 uM measured after 48 hrs by WST-1 assay relative to control; assay type: functional; conditions: read-out: Activity; outline: as §1
# [7] = system: HeLa; test: Cytotoxicity against human HeLa cells assessed as cell viability at 10 uM measured after 48 hrs by WST-1 assay relative to control; assay type: functional; conditions: read-out: Activity; outline: as §1
# [8] = system: MCF7; test: Cytotoxicity against human MCF7 cells assessed as cell viability at 10 uM measured after 48 hrs by WST-1 assay relative to control; assay type: functional; conditions: read-out: Activity; outline: as §1
# [9] = system: SAOS-2; test: Cytotoxicity against human SAOS-2 cells assessed as cell viability at 10 uM measured after 48 hrs by WST-1 assay relative to control; assay type: functional; conditions: read-out: Activity; outline: as §1
# [10] = Cytotoxicity against human MRC5 cells assessed as cell viability at 10 uM measured after 48 hrs by WST-1 assay relative to control; assay type: cell-based; conditions: read-out: Activity; outline: as §1
# [11] = system: Jurkat; test: Cytotoxicity against human Jurkat cells assessed as cell viability at 100 uM measured after 48 hrs by WST-1 assay relative to control; assay type: functional; conditions: read-out: Activity; outline: as §1
# [12] = system: MOLT-4; test: Cytotoxicity against human MOLT-4 cells assessed as cell viability at 100 uM measured after 48 hrs by WST-1 assay relative to control; assay type: functional; conditions: read-out: Activity; outline: as §1
# [13] = system: A549; test: Cytotoxicity against human A549 cells assessed as cell viability at 100 uM measured after 48 hrs by WST-1 assay relative to control; assay type: functional; conditions: read-out: Activity; outline: as §1
# [14] = system: HT-29; test: Cytotoxicity against human HT-29 cells assessed as cell viability at 100 uM measured after 48 hrs by WST-1 assay relative to control; assay type: functional; conditions: read-out: Activity; outline: as §1
# [15] = system: PANC-1; test: Cytotoxicity against human PANC-1 cells assessed as cell viability at 100 uM measured after 48 hrs by WST-1 assay relative to control; assay type: functional; conditions: read-out: Activity; outline: as §1
# [16] = system: A2780; test: Cytotoxicity against human A2780 cells assessed as cell viability at 100 uM measured after 48 hrs by WST-1 assay relative to control; assay type: functional; conditions: read-out: Activity; outline: as §1
# [17] = system: HeLa; test: Cytotoxicity against human HeLa cells assessed as cell viability at 100 uM measured after 48 hrs by WST-1 assay relative to control; assay type: functional; conditions: read-out: Activity; outline: as §1
# [18] = system: MCF7; test: Cytotoxicity against human MCF7 cells assessed as cell viability at 100 uM measured after 48 hrs by WST-1 assay relative to control; assay type: functional; conditions: read-out: Activity; outline: as §1
# [19] = system: SAOS-2; test: Cytotoxicity against human SAOS-2 cells assessed as cell viability at 100 uM measured after 48 hrs by WST-1 assay relative to control; assay type: functional; conditions: read-out: Activity; outline: as §1
# [20] = Cytotoxicity against human MRC5 cells assessed as cell viability at 100 uM measured after 48 hrs by WST-1 assay relative to control; assay type: cell-based; conditions: read-out: Activity; outline: as §1
# [21] = system: A549; test: Cytotoxicity against human A549 cells assessed as reduction in cell viability incubated for 24 hrs by MTT assay; assay type: functional, cell-based; conditions: A549, 24 h
# Outline: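 A-549 cells in DMEM with 10% FBS and 1% penicillin-streptomycin were attached overnight. Compounds were prepared in PBS and serially diluted in DMEM, then incubated 24 h. Viability was read by colorimetric MTT reduction against an untreated control on each plate (100%). IC50 came from four-parameter nonlinear regression of the log concentration-response curve, mean ± SEM. MTC is the highest concentration not differing from control (t-test).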
# [22] = system: A549; test: Cytotoxicity against human A549 cells assessed as maximum tolerated concentration incubated for 24 hrs by MTT assay; assay type: functional
# Outline: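 A-549 cells in DMEM with 10% FBS and 1% penicillin-streptomycin, left to attach overnight. Compounds made up in PBS, serially diluted in DMEM, incubated 24 h, then viability read by MTT reduction against untreated controls on each plate. MTC taken as the highest concentration showing no significant difference from non-treated control (t-test).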
# [23] = system: MOLT-4; test: Radioprotective activity against gamma irradiation-induced apoptosis in human MOLT-4 cells assessed as viable cells at 100 uM pretreated with compound for 1 hr followed by gamma irradiation and measured after 24 hrs by annexinV/propidium iodide staining based flow cytometry (reference value: 40 %); assay type: functional; conditions: MOLT-4, light or radiation study, time 25 hrs, read-out: Activity
# [24] = Toxicity in C57Bl/6 mouse assessed as mouth death at 100 mg/kg, ip measured after 30 days; assay type: organism-based; conditions: in vivo, 720 h, time 30 day
# Outline: (§2)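 Safety in C57Bl/6 mice (27 ± 3 g) given a single 100 mg/kg i.p. injection without irradiation. Deaths, adverse effects and body weight followed over 30 days against an untreated control group. Weight reported as change from day 0.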
# [25] = Toxicity in C57Bl/6 mouse assessed as adverse effects at 100 mg/kg, ip measured after 30 days; assay type: organism-based; conditions: in vivo, 720 h, time 30 day; outline: as §2
# [26] = Toxicity in C57Bl/6 mouse assessed as average body weight at 100 mg/kg, ip and measured immediately (reference value: 26.3 +/- 2.4 g); assay type: organism-based; conditions: in vivo
# [27] = Toxicity in C57Bl/6 mouse assessed as average body weight at 100 mg/kg, ip measured after 30 days (reference value: 27 +/ 3.2 g); assay type: organism-based; conditions: in vivo, 720 h, time 30 day
# [28] = Toxicity in C57Bl/6 mouse assessed as change in body weight at 100 mg/kg, ip measured after 30 days (reference value: 103 +/- 12 %); assay type: organism-based; conditions: in vivo, 720 h, time 30 day
# [29] = system: Mus musculus; test: Radioprotective activity in C57Bl/6 mouse assessed as median survival time at 100 mg/kg, ip administered 5 min prior to gamma-irradation at 8.5 Gy and measured after 30 days (reference value: 12 days); assay type: functional
# [30] = system: Mus musculus; test: Radioprotective activity in C57Bl/6 mouse assessed as average body weight at 100 mg/kg, ip administered 5 min prior to gamma-irradation at 8.5 Gy and measured immediately (reference value: 25.4 +/- 2.6 g); assay type: functional
# [31] = system: Mus musculus; test: Radioprotective activity in C57Bl/6 mouse assessed as average body weight at 100 mg/kg, ip administered 5 min prior to gamma-irradation at 8.5 Gy and measured after 30 days; assay type: functional
# [32] = system: Mus musculus; test: Radioprotective activity in C57Bl/6 mouse assessed as body weight gain at 100 mg/kg, ip administered 5 min prior to gamma-irradation at 8.5 Gy measured after 30 days relative to control; assay type: functional
# [33] = system: Mus musculus; test: Radioprotective activity in C57Bl/6 mouse assessed as increase in absolute B-lymphocytes at 100 mg/kg, ip pretreated with compound for 5 min followed by gamma irradiation at 8.5 Gy and measured after 30 days by flow cytometry; assay type: functional, organism-based
# Outline: (§3)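 C57Bl/6 mice receive 100 mg/kg i.p. 5 min before a single 8.5 Gy ⁶⁰Co γ dose. At 7, 12 and 30 days post-irradiation, 100 µl peripheral blood is stained with anti-CD3ε, CD19 and NK1.1 antibodies for 30 min at 4 °C in the dark. Samples are washed twice and analysed by flow cytometry for T, B and NK cells. Mean ± SEM.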
# [34] = system: Mus musculus; test: Radioprotective activity in C57Bl/6 mouse assessed as increase in absolute T-lymphocytes at 100 mg/kg, ip pretreated with compound for 5 min followed by gamma irradiation at 8.5 Gy and measured after 30 days by flow cytometry; assay type: functional, organism-based; outline: as §3
# [35] = system: Mus musculus; test: Radioprotective activity in C57Bl/6 mouse assessed as increase in absolute NK population at 100 mg/kg, ip pretreated with compound for 5 min followed by gamma irradiation at 8.5 Gy and measured after 30 days by flow cytometry; assay type: functional, organism-based; outline: as §3
# [36] = system: Jurkat; test: Cytotoxicity against human Jurkat cells assessed as cell viability at 1 uM measured after 48 hrs by WST-1 assay relative to control; assay type: functional; conditions: read-out: Activity
# [37] = system: MOLT-4; test: Cytotoxicity against human MOLT-4 cells assessed as cell viability at 1 uM measured after 48 hrs by WST-1 assay relative to control; assay type: functional; conditions: read-out: Activity
# [38] = system: A549; test: Cytotoxicity against human A549 cells assessed as cell viability at 1 uM measured after 48 hrs by WST-1 assay relative to control; assay type: functional; conditions: read-out: Activity
# [39] = system: HT-29; test: Cytotoxicity against human HT-29 cells assessed as cell viability at 1 uM measured after 48 hrs by WST-1 assay relative to control; assay type: functional; conditions: read-out: Activity
# [40] = system: PANC-1; test: Cytotoxicity against human PANC-1 cells assessed as cell viability at 1 uM measured after 48 hrs by WST-1 assay relative to control; assay type: functional; conditions: read-out: Activity
# [41] = system: A2780; test: Cytotoxicity against human A2780 cells assessed as cell viability at 1 uM measured after 48 hrs by WST-1 assay relative to control; assay type: functional; conditions: read-out: Activity
# [42] = system: HeLa; test: Cytotoxicity against human HeLa cells assessed as cell viability at 1 uM measured after 48 hrs by WST-1 assay relative to control; assay type: functional; conditions: read-out: Activity
# [43] = system: MCF7; test: Cytotoxicity against human MCF7 cells assessed as cell viability at 1 uM measured after 48 hrs by WST-1 assay relative to control; assay type: functional; conditions: read-out: Activity
# [44] = system: SAOS-2; test: Cytotoxicity against human SAOS-2 cells assessed as cell viability at 1 uM measured after 48 hrs by WST-1 assay relative to control; assay type: functional; conditions: read-out: Activity
# [45] = Cytotoxicity against human MRC5 cells assessed as cell viability at 1 uM measured after 48 hrs by WST-1 assay relative to control; assay type: cell-based; conditions: read-out: Activity
smiles,measurement,setting,value
COc1ccccc1OCC(O)CN1CCN(CCO)CC1 (stereo not given),viability at 10 µM,[1],106%
same,viability at 10 µM,[2],100%
same,viability at 10 µM,[3],91%
same,viability at 10 µM,[4],93%
same,viability at 10 µM,[5],100%
same,viability at 10 µM,[6],100%
same,viability at 10 µM,[7],93%
same,viability at 10 µM,[8],99%
same,viability at 10 µM,[9],106%
same,"viability at 48 h, 10 µM",[10],90%
same,viability at 100 µM,[11],86%
same,viability at 100 µM,[12],76%
same,viability at 100 µM,[13],109%
same,viability at 100 µM,[14],143%
same,viability at 100 µM,[15],115%
same,viability at 100 µM,[16],78%
same,viability at 100 µM,[17],99%
same,viability at 100 µM,[18],95%
same,viability at 100 µM,[19],82%
same,"viability at 48 h, 100 µM",[20],109%
same,IC50,[21],9.27 mM
same,MTD,[22],1.56 mM
same,viability at 100 µM,[23],59%
same,Activity,[24],Non-Toxic
same,Activity,[25],Non-Toxic
same,Activity,[26],27.9 g
same,Activity,[27],28.5 g
same,Activity,[28],102%
same,MST,[29],13 days
same,Activity,[30],26.8 g
same,Activity,[31],27.6 g
same,Activity,[32],102%
same,Activity,[33],Active
same,Activity,[34],Active
same,Activity,[35],Active
COc1cccc2c1C(=O)c1c(O)c3c(c(O)c1C2=O)C[C@@](O)(C(=O)CO)C[C@@H]3O[C@H]1C[C@H](N)[C@H](O)[C@H](C)O1 [DOXORUBICIN],viability at 1 µM,[36],2%
same,viability at 1 µM,[37],1%
same,viability at 1 µM,[38],42%
same,viability at 1 µM,[39],55%
same,viability at 1 µM,[40],78%
same,viability at 1 µM,[41],8%
same,viability at 1 µM,[42],76%
same,viability at 1 µM,[43],32%
same,viability at 1 µM,[44],22%
same,"viability at 48 h, 1 µM",[45],22%
